37 sequences from the array DNA melting data of Ke et al. (doi:10.1101/2024.01.08.574731) can be followed below.

Data set [1] is described as follows: folding enthalpy; higher = less favourable; fluorescence melt of hairpins on a sequencing array, two-state fit. As to conditions: sodium 0.088 M. The gist of the method:
(§1)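 Melting temperature and folding enthalpy were obtained by bootstrapped two-state fitting. Fits used Cy3 fluorescence of library hairpins with annealed Cy3 and quencher oligos on a sequenced MiSeq flow cell, imaged in 50 mM Na-HEPES pH 8.0, 25 mM NaCl in 2.5 °C steps up to 60 °C and normalised to pre-quench Cy3 and control constructs. Four replicates were combined by inverse-variance weighting, and fitted temperatures were raised by 9.35 °C to match UV melts.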

Data set [2] is described as follows: melting temperature; fluorescence melt of hairpins on a sequencing array, two-state fit, raised by 9.35 °C to match UV melts. The conditions noted are these: sodium 0.088 M. In short, it runs like this: as §1

As for GTTGGTGAAAACCAAC ((((((....)))))), the folding enthalpy in data set [1] is -37 kcal/mol. The Tm in data set [2] turned out to be 58.5 °C.

Consider GTTGGTGGAAACATCGAC ((.(.((....)).).)), for which the folding enthalpy in data set [1] is -21.1 kcal/mol. For the same sequence, in data set [2], the Tm is 35.1 °C.

As to GTTGTAGGAAACCACAAC (((((.(....).))))), the folding enthalpy in data set [1] is -32.5 kcal/mol. The Tm in data set [2] was found to be 39.9 °C.

GTTGTCCCGAAAGGGAAC (((..(((....)))))): the folding enthalpy in data set [1] was -20.7 kcal/mol. Besides, in data set [2], the Tm was found to be 50.4 °C.

GTTGTCCGAAAGGATAAC (((.(((....))).))): in data set [1], the folding enthalpy was -44.9 kcal/mol. Moreover, the Tm in data set [2] was 51.9 °C.

For GTTGTCGAAAGACTAAAC ((((((....)))..))), the folding enthalpy in data set [1] was -13.6 kcal/mol. For the same sequence, in data set [2], the Tm amounted to 29.5 °C.

Consider GTTGTCGAAAGACTTAAC ((((((....)))..))), for which the folding enthalpy in data set [1] was -10 kcal/mol. In addition, the Tm in data set [2] worked out at 27.2 °C.

Turning to GTTGTCGGAAACGATAAC (((.(((....))).))), in data set [1], the folding enthalpy was -34.6 kcal/mol. For the same sequence, the Tm in data set [2] was found to be 47.8 °C.

With GTTGTCGGAAACGGCAAC ((((.((....)).)))), in data set [1], the folding enthalpy is -37.7 kcal/mol. The Tm in data set [2] came out at 56.2 °C.

As for GTTGTGGGAAACCATAAC (((.(((....))).))), in data set [1], the folding enthalpy is -32.4 kcal/mol. In addition, the Tm in data set [2] stood at 43.5 °C.

As for GTTGTGGGAAACCATAGC (.(.(((....))).).), in data set [1], the folding enthalpy is -12.7 kcal/mol. In data set [2], the Tm amounted to 27.6 °C.

Consider GTTTAAGAAATTAAAC ((((((....)))))), for which the folding enthalpy in data set [1] was -16.8 kcal/mol. Moreover, the Tm in data set [2] was 32.4 °C.

Consider GTTTAAGCGAAAGCTAAC (((..(((....)))))), for which, in data set [1], the folding enthalpy was -11.8 kcal/mol. In addition, in data set [2], the Tm amounted to 32 °C.

Consider GTTTAAGGAAACCTAAAC (((((.(....).))))), for which, in data set [1], the folding enthalpy is -9.26 kcal/mol. Also, the Tm in data set [2] was found to be 24.8 °C.

With GTTTACGCGAAAGCGAAC (((..(((....)))))), the folding enthalpy in data set [1] was -9.1 kcal/mol. The Tm in data set [2] worked out at 31.8 °C.

Regarding GTTTACGGAAACGTGAAC (((.(((....))).))), in data set [1], the folding enthalpy was -27.7 kcal/mol. In addition, the Tm in data set [2] came to 46 °C.

As for GTTTAGACGAAAGTCAAC (((..(((....)))))), the folding enthalpy in data set [1] is -9.97 kcal/mol. The Tm in data set [2] amounted to 30.4 °C.

Regarding GTTTAGGGAAACCTAAAC (((((((....))))))), in data set [1], the folding enthalpy was -39.9 kcal/mol. Further, the Tm in data set [2] is 52.7 °C.

With GTTTATGGAAACATAAGC (.(((((....))))).), the folding enthalpy in data set [1] is -20.8 kcal/mol. In addition, the Tm in data set [2] was found to be 33.7 °C.

Turning to GTTTATGGAAACATAGAC ((.((((....)))).)), in data set [1], the folding enthalpy was -23.7 kcal/mol. In addition, the Tm in data set [2] stood at 32.2 °C.

In the case of GTTTATGGAAACGTAAAC (((((.(....).))))), the folding enthalpy in data set [1] is -30 kcal/mol. The Tm in data set [2] was found to be 37.5 °C.

On to GTTTCAACGAAAGTTAAC (((..(((....)))))), for which the folding enthalpy in data set [1] is -15.8 kcal/mol. Besides, the Tm in data set [2] is 35.5 °C.

In the case of GTTTCACGAAAGTGAAC (((.(((....)))))), the folding enthalpy in data set [1] is -14.4 kcal/mol. Further, the Tm in data set [2] was determined as 49.4 °C.

GTTTCCGAAAGGACAAAC ((((((....)))..))): the folding enthalpy in data set [1] was -9.58 kcal/mol. For the same sequence, the Tm in data set [2] is 26.1 °C.

On to GTTTCCGAAAGGACGAAC ((((((....)))..))), for which the folding enthalpy in data set [1] was -9.15 kcal/mol. In addition, the Tm in data set [2] worked out at 21.9 °C.

On to GTTTCCGAAAGGAGGAAC ((((((....)))..))), for which, in data set [1], the folding enthalpy was -9.8 kcal/mol. Further, in data set [2], the Tm was determined as 27.4 °C.

Consider GTTTCGCGAAAGCGAAC (((.(((....)))))), for which the folding enthalpy in data set [1] is -10.4 kcal/mol. In addition, in data set [2], the Tm worked out at 53.9 °C.

As to GTTTCGCGAAAGCGGAAC (((.(((....))).))), the folding enthalpy in data set [1] is -23.4 kcal/mol. Further, the Tm in data set [2] was found to be 59.2 °C.

As for GTTTCGGGAAACCGAAAC (((((((....))))))), the folding enthalpy in data set [1] is -40.2 kcal/mol. Moreover, the Tm in data set [2] is 62.5 °C.

With GTTTCGGGAAACTGAGAC ((.((.(....).)).)), the folding enthalpy in data set [1] is -13.2 kcal/mol. In data set [2], the Tm was 35.7 °C.

On to GTTTCGGGAAACTGGAAC (((.(.(....).).))), for which, in data set [1], the folding enthalpy was -13.5 kcal/mol. In data set [2], the Tm turned out to be 39.8 °C.

As for GTTTCTCGAAAGAGAAC (((.(((....)))))), the folding enthalpy in data set [1] was -17.1 kcal/mol. The Tm in data set [2] was 42.4 °C.

Regarding GTTTCTCGAAAGAGGAAC (((.(((....))).))), in data set [1], the folding enthalpy was -34.7 kcal/mol. For the same sequence, the Tm in data set [2] came out at 49.1 °C.

On to GTTTCTGGAAACGGAAAC (((((.(....).))))), for which the folding enthalpy in data set [1] is -31.8 kcal/mol. Further, the Tm in data set [2] is 45.5 °C.

Consider GTTTGAACGAAAGTTAAC (((..(((....)))))), for which the folding enthalpy in data set [1] is -12.3 kcal/mol. In addition, the Tm in data set [2] amounted to 24.4 °C.

For GTTTGAGGAAACTTAAGC (.((.((....)).)).), the folding enthalpy in data set [1] was -13.9 kcal/mol. Besides, the Tm in data set [2] turned out to be 31.9 °C.

As to GTTTGCGAAAGCAGTAAC ((((((....)))..))), the folding enthalpy in data set [1] was -12.9 kcal/mol. Besides, in data set [2], the Tm was determined as 30.6 °C.
